According to the M2OR odorant receptor database:

These molecules were tested against T1, UniProt Q920P1. Conditions: stereoisomer not certain.
T1 sequence (whole entry): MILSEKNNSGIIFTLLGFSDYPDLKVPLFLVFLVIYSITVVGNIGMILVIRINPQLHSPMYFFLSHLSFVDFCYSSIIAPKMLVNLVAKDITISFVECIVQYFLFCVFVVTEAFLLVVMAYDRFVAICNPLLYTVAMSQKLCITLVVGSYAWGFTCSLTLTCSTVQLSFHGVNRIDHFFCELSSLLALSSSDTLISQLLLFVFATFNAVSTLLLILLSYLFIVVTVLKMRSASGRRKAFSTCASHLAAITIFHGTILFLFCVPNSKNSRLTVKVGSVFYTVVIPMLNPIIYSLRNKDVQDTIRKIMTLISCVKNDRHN
In short: (§1)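 Values were gathered from published papers (main text and supplementary material), with extra details requested from the original authors when needed, and checked for typos and inconsistencies. Each receptor–molecule pair is called responsive (active) if the original authors judged the measured signal statistically different from baseline, and non-responsive (inactive) otherwise. Assay methods varied by source, often transient mammalian cell-line luciferase assays. Recorded details include cell line, G-protein, co-transfected protein and tags.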

| SMILES | odorant receptor agonist call |
| --- | --- |
| CC(C=O)Cc1ccc(C(C)(C)C)cc1 (stereo not drawn) | inactive |
| COc1cc(C=O)cc(OC)c1O | inactive |
| CCc1ccc(O)c(OC)c1 | inactive |
| C=CCc1ccc(OCC)c(OC)c1 | inactive |

What follows are molecules tested against T2, UniProt Q924H8. Conditions: stereoisomer not certain.
T2 sequence (whole entry): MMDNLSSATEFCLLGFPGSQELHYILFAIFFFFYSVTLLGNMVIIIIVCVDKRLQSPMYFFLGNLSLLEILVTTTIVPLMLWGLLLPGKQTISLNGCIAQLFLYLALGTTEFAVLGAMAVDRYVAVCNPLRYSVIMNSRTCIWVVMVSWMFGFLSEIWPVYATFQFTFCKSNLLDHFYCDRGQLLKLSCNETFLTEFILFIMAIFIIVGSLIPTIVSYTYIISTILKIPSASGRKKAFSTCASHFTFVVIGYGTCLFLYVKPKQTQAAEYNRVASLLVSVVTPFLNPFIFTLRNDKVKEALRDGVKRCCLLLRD
In short: as §1

| SMILES | odorant receptor agonist call |
| --- | --- |
| Cc1ccc(OC(=O)C(C)C)cc1 | inactive |
| CCCCCCC(=O)OCCCC | inactive |
| Cc1ccc2c(c1)OCC(=O)CO2 | inactive |
| CCCCCC(=Cc1ccccc1)C(OC)OC | inactive |
| O=C(O)CCCCCCCCC(=O)O | inactive |
| CCCCCCCOC(=O)C(C)C | inactive |
| CCCCCC(C)O (stereo not drawn) | inactive |
| C=C(CC)CCCC(C)(C)O | inactive |
| Cc1ccc(C(C)C)cc1 | inactive |
| CCc1nccnc1CC | inactive |
| COc1nccnc1C | inactive |
| CCCCCOC(=O)CCC | inactive |
| CC(=O)OC1(C)CCC23CC1C(C)(C)C2CCC3C (stereo not drawn) | active |
| CC(C)=C1CCC(C)CC1=O (stereo not drawn) | inactive |
| CCSCC | inactive |
| CC(=O)C=CC1=C(C)CCCC1(C)C | inactive |
| CSSCc1ccco1 | inactive |
| CCCC(C)C(=O)OCC (stereo not drawn) | inactive |
| CC1CC=CCCCCCCCCCC(=O)C1 (stereo not drawn) | active |
| OCCc1ccccc1 | inactive |
| CC(C)CCN | inactive |
| OCC=Cc1ccccc1 | inactive |
| CCC(C)c1nccnc1OC (stereo not drawn) | inactive |
| CCCC=O | inactive |
